From ChEMBL document CHEMBL1123068, “2-Fluoroformycin and 2-aminoformycin. Synthesis and biological activity” (J Med Chem, 1985)
pIC50: −log10 of the molar value.

Tested on: L1210
Experiment: Cytotoxic concentration required to reduce rate of L1210 cell proliferation after 48 hr
Format: functional, cell-based
Conditions: Mus musculus, L1210, 48 h
Method in brief: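 L1210 cells grown rapidly in suspension culture were exposed to a range of inhibitor concentrations, some tests with the adenosine deaminase inhibitor pentostatin added. The drop in proliferation rate versus untreated controls was found by cell counts at 24 and 48 h after addition, and IC50 was taken from this.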

Structure (SMILES) | pIC50
Nc1ncnc2c([C@@H]3O[C@H](CO)[C@@H](O)[C@H]3O)n[nH]c12.OC[C@H]1O[C@@H](n2cnc3c2NC=NC[C@H]3O)C[C@@H]1O | 6.70
Nc1ncnc2c([C@@H]3O[C@H](CO)[C@@H](O)[C@H]3O)[nH]nc12 [FORMYCIN] | 6.00
Nc1nc(N)c2[nH]nc([C@@H]3O[C@H](CO)[C@@H](O)[C@H]3O)c2n1 | 4.51
Nc1nc(N)c2[nH]nc([C@@H]3O[C@H](CO)[C@@H](O)[C@H]3O)c2n1.OC[C@H]1O[C@@H](n2cnc3c2NC=NC[C@H]3O)C[C@@H]1O | 5.30
Nc1nc(F)nc2c([C@@H]3O[C@H](CO)[C@@H](O)[C@H]3O)n[nH]c12 | 4.92
Nc1nc(F)nc2c([C@@H]3O[C@H](CO)[C@@H](O)[C@H]3O)n[nH]c12.OC[C@H]1O[C@@H](n2cnc3c2NC=NC[C@H]3O)C[C@@H]1O | 4.66
